# KCNQ1 block – blocks the human KCNQ1 potassium channel. CHO-K1 KCNQ1, FluxOR thallium flux fluorescence; hits give high values. B-score at 10 µM. 310,000 compounds, 1.3% hits. AID 2642;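 active means compounds whose thallium flux B-score, printed positive for inhibition, exceeds three library SD while starting fluorescence stays within three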;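 further: channel opened by potassium depolarization with thallium stimulus after 20 min compound exposure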
# KCNK9 inh – human KCNK9 channel inhibition. Q9NPC2. HEK293 KCNK9, FluxOR thallium flux fluorescence; hits give low values. B-score at 10 µM. 310,000 compounds, 1.2% hits;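 active means ratio B-score over 3 SD below the library mean, with starting fluorescence within 5 SD of its mean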;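 further: negative B-score means less thallium flux so channel inhibition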
# KCC2 mod – KCC2 (human) Cl- transport modulation. KCC2 cells, thallium flux FluoZin-2 fluorescence. B-score of Tl+ flux slope (higher = more flux/activation; lower = inhibition) at 10 µM. 190,000 compounds, 2.2% hits. AID 1456;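 active means thallium flux slope and its plate-corrected score both differing from the plate sample mean at a set confidence after two filtering rounds, in either direction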;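 further: slope of fluorescence scaled to starting intensity during 10 to 20 s after thallium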
# Target sequence (Q9H2X9 whole entry, looked up): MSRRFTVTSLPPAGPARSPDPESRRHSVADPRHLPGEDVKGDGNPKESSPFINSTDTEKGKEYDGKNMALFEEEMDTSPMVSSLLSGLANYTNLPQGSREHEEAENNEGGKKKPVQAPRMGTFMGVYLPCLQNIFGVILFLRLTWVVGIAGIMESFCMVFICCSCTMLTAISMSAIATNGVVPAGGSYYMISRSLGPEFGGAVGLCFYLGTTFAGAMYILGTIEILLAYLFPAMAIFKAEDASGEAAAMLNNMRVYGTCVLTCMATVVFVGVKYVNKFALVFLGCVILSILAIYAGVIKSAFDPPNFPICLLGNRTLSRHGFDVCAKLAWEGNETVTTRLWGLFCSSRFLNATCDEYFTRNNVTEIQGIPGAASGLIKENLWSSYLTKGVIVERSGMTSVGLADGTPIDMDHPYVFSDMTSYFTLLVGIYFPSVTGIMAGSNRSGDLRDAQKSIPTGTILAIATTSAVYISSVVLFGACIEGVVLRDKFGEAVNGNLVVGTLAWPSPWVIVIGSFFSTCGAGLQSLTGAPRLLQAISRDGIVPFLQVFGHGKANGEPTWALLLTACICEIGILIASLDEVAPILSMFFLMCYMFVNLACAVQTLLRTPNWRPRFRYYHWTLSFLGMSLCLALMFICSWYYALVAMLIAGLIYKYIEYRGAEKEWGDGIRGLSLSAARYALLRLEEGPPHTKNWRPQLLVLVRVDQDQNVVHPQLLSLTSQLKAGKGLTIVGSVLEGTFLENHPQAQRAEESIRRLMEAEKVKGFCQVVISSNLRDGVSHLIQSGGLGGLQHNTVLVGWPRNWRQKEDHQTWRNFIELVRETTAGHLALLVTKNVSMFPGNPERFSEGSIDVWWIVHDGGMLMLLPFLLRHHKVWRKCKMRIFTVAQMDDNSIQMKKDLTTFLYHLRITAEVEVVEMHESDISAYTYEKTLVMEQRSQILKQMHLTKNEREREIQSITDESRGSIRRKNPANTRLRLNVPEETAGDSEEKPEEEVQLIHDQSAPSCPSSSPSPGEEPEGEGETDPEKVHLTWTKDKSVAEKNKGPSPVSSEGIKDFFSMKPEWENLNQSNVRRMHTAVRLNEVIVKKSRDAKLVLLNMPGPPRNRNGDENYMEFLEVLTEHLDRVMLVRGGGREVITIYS
# hERG rescue – compounds protecting human hERG from proarrhythmic drug block; AID 1511; Q12809; 310,000 compounds, 0.51% hits; activation (rescue from dofetilide block), less the hit threshold, % at 10 µM; CHO-hERG, FluxOR thallium flux, dofetilide IC70 present;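 active means activation above the mean of controls blocked by dofetilide plus 5 SD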;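 further: thallium influx through hERG after potassium depolarization seen as dye fluorescence rise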
# KCNQ1 act – potentiates or activates the human KCNQ1 potassium channel; CHO-K1 KCNQ1, thallium flux FluxOR fluorescence; hits give high values; B-score at 10 µM; 310,000 compounds, 0.35% hits;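 active means fluorescence ratio B-score, a plate-corrected score, at least three library SD, with initial intensity B-score within 5 SD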
#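 Schedule – 37 °C overnight plating, 90-min dark dye load, 20-min compound pretreatment · System – stable KCNQ1 CHO-K1 line · Probe or stimulus – thallium- and potassium-containing depolarizing buffer · Measured by – kinetic FluxOR fluorescence, 10 s baseline plus 110 s post-stimulus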
# KCNK3 inh – human KCNK3 channel inhibition, primary screen; CHO-KCNK3 thallium flux, FluxOR fluorescence; hits give low values; B-score at 10 µM; 340,000 compounds, 0.84% hits;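 active means B-score under library mean minus 4 SD, starting fluorescence ratio at most library mean plus 5 SD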;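 further: more negative B-score means stronger inhibition of thallium flux through KCNK3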
# KCNK9 inh conf – human KCNK9 inhibitor confirmation; shares compounds with KCNK9 inh; HEK293 KCNK9 cells, FluxOR thallium flux fluorescence; AID 492992; 4,900 compounds, 43% hits; inhibition, % at 10 µM;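 active means thallium signal inhibited by more than 5 SD of the compound-free buffer control wells, on both duplicate plates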;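 further: 0% = assay buffer control wells without compound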
# Kir21 sel – selectivity of KCNK9 modulators against mouse Kir2.1. shares compounds with KCNK9 inh. Kir2.1 cells, FluxOR thallium flux fluorescence. inhibition, % at 10 µM. 4,900 compounds, 4% hits. AID 492993;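 active means thallium signal drop more than 5 SD beyond the mean of the no-compound control wells, seen in both duplicate plates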;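 further: signal is fluorescence rise after thallium addition divided by baseline fluorescence; plate controls were assay buffer only for no effect and full block by chlorpromazine control for full effect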
# KCNK9 uninduced – second counter-screen for KCNK9 modulators: effect in non-induced cells | shares compounds with KCNK9 inh | non-induced KCNK9-HEK293, FluxOR thallium flux | inhibition, % at 10 µM | 4,900 compounds, 40% hits;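 active means thallium signal drop beyond 5 SD of the untreated control mean, on both duplicate plates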;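 further: plate controls were buffer only IC0 wells for no effect and SID17386958 at its maximal inhibitory level for full effect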
# KCNK3 confirm – human KCNK3 channel inhibition, confirmation assay; shares compounds with KCNK3 inh; CHO-KCNK3 thallium flux, FluxOR fluorescence; 0% buffer, 100% carvedilol maximal block; ratio percent of control, % at 10 µM; 2,400 compounds, 99% hits; AID 651638;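 active means ratio percent of control, averaged over triplicates, above buffer control mean plus 5 SD, cut at about 64% in these data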;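 further: ratio is the fluorescence rise from min to max over baseline after thallium stimulus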
# KCNK3 noninduced – counter-screen for KCNK3 inhibitors: effect in non-induced cells; non-induced KCNK3 parental cells, FluxOR thallium flux; hits give low values; 2,400 compounds, 40% hits; shares compounds with KCNK3 inh; AID 651747; thallium flux ratio (lower = more inhibition) at 10 µM;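 active means thallium flux ratio, averaged over three wells, more than 5 SD below the buffer control mean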;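 further: host cells are CHO cells without KCNK3 induction; ratio is peak minus trough fluorescence over baseline then normalized to buffer controls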
# Numbers without * were called inactive; i = inactive; x = no result shown. Compounds with a hit are over-represented: about 4.1% of the library has one in this group of screens.
SMILES,KCNQ1 block,KCNK9 inh,KCC2 mod,hERG rescue,KCNQ1 act,KCNK3 inh,KCNK9 inh conf,Kir21 sel,KCNK9 uninduced,KCNK3 confirm,KCNK3 noninduced
CC1SC(C)C(=O)N(CC(=O)Nc2ccc3c(c2)OCO3)C1=O (stereo not drawn),i,i,-0.22,-6,i,i,x,x,x,x,x
CC(NC(=O)c1cc(S(=O)(=O)N2CCOCC2)cn1C)c1ccccc1 (stereo not drawn),i,i,x,-12,i,i,x,x,x,x,x
Nc1sc(-c2ccccc2)cc1C(=O)N/N=C/c1ccc(Cl)cc1,i,-14*,-0.71,-9,i,i,52%*,i,38%*,123*,i
O=C(CCCSc1nnc(SCCCC(=O)c2ccc(F)cc2)s1)c1ccc(F)cc1,i,i,x,-18,i,-11*,i,i,i,100*,i
COc1ccc(-c2ccc3c(c2)S(=O)(=O)c2cccc(C(=O)N4CCN(c5c(Cl)cncc5Cl)CC4)c2C3=O)cc1OC,x,x,x,x,x,i,x,x,x,x,x
CCOc1ccc(NC(=O)CSc2nc(=O)n(Cc3cccnc3)c3c2CCC3)cc1,i,i,x,-8,i,i,x,x,x,x,x
COc1cccc(NC(=O)CN(C)C(=O)CSc2ncnc3sc(C)c(C)c23)c1,i,i,x,-12,i,i,x,x,x,x,x
N#CC(c1ccc(F)cc1)c1ccc(C(=O)c2ccc(F)cc2)cc1 (stereo not drawn),i,-9.7*,0.026,-7,i,-10*,49%*,i,34%*,120*,i
CCOc1ccc(S(=O)(=O)N2CCN(C(=O)CN3C(=O)NC(C)(C)C3=O)CC2)cc1,x,x,x,x,x,i,x,x,x,x,x
CC(CCN1CCC(n2nccc2NC(=O)c2ccccc2Cl)CC1)c1ccccc1 (stereo not drawn),i,i,x,-14,i,i,x,x,x,x,x
CCCOC(=O)c1ccc(NC(=O)c2ccccc2[N+](=O)[O-])cc1,i,-8.2*,-0.88,-5,i,-8.8*,48%*,i,i,105*,i
COc1cc2nc(SCc3c(C)noc3C)n(CCC3=CCCCC3)c(=O)c2cc1OC,i,-14*,-0.35,-6,i,-10*,28%*,32%*,32%*,125*,0.14*
CCOC(=O)c1c(S(=O)(=O)Nc2ccc(F)cc2C)c(C)n(C)c1C,i,-14*,x,-1,i,-9.5*,64%*,i,26%*,116*,i
CCOc1ccccc1N1CCN(S(=O)(=O)c2ccc(Cl)s2)CC1,i,i,-1.1,-7,i,i,i,i,i,x,x
COC(=O)c1ccsc1NC(=O)CN1CCN(c2ccc(F)cc2)CC1,i,-11*,-0.51,-8,i,i,i,i,28%*,105*,i
CCn1nnc2sc3c(c2c1=O)CCC(C)C3 (stereo not drawn),i,i,-0.92,-5,i,i,x,x,x,x,x
CCCN(CCC)C(=O)CSc1nc2ccccc2c(=O)n1CC1COc2ccccc2O1 (stereo not drawn),i,i,x,-8,i,i,i,i,i,x,x
COc1ccccc1NC(=O)c1ccc(COc2ccccc2Br)o1,i,-13*,x,-7,i,-10*,56%*,i,42%*,130*,0.15*
Cc1ccc(CNC(=O)C2CCCN(S(=O)(=O)N3CCC(C)CC3)C2)cc1 (stereo not drawn),i,i,x,-9,i,i,x,x,x,x,x

# Compound activity deposited in PubChem by several laboratories.
